Shown are actives, neighbours in structure and some others; about 4.5% of the full set was active somewhere.
CHO parental Ca: counter-screen for OX1R antagonists: effect in parental CHO cells. AID 463079. parental CHO-K1, ATP-induced calcium, Fluo-8 fluorescence. 0.63% of 330,000 active. inhibition, % at 5.6 µM;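 active means inhibition above that plate's mean sample inhibition plus 3 SD, cut at about 26% in these data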;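 further: 0% = ATP-challenged DMSO wells and 100% = DMSO wells without ATP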
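material = parental CHO cells | also added = ATP as calcium-mobilizing challenge | dosing = single point at 5.6 µM | detection = intracellular calcium via Fluo-8 no-wash fluorescent dye | read-out = % inhibition | benchmarks = low control ATP plus DMSO, high control DMSO only | repeats = one well per compound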
GPR7 antag: human neuropeptides B/W receptor 1 antagonism. 1.1% of 290,000 active. GPR7-expressing cells, fluorescence antagonist assay. inhibition, % at 4.4 µM. AID 1861. P48145; in the data active means inhibition above about 16%, passing the limit was not always enough;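 further: cells stimulated with the agonist NPW; 0% = agonist with vehicle and 100% = vehicle without agonist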
OX1R antag-1: human HCRTR1 antagonism. O43613. CHO/OX1R cells, Fluo-8 calcium fluorescence, orexin A. inhibition, % at 5 µM. 0.43% of 330,000 active;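 active means inhibition above its plate's threshold, mean inhibition of all tested compounds on the plate plus 3 SD, cut at about 37% in these data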;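 further: 0% = orexin A challenge wells and 100% = SB-334867-A antagonist wells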
OX1R antag-2: antagonists of human orexin 1 receptor (OX1R); AID 485270; O43613; OX1R-expressing cells, FRET antagonist read-out; 1.8% of 330,000 active; inhibition, % at 6.6 µM; in the data active means inhibition mostly above about 38%, no sharp cut-off; inactive means mostly below about 40%;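 further: 0% = agonist challenge alone and 100% = reference antagonist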
TAAR1 agonist: agonists of human TAAR1; CHO RD-HGA16 TAAR1, Fluo-8 calcium fluorescence; vehicle wells 0%, saturating PEA agonist 100%; 0.99% of 360,000 active; Q96RJ0; activation, % at 3 µM;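 active means activation above the mean activation of all test compounds in the run plus 3 SD, cut at about 38% in these data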
Target sequence (Q96RJ0 whole entry, looked up): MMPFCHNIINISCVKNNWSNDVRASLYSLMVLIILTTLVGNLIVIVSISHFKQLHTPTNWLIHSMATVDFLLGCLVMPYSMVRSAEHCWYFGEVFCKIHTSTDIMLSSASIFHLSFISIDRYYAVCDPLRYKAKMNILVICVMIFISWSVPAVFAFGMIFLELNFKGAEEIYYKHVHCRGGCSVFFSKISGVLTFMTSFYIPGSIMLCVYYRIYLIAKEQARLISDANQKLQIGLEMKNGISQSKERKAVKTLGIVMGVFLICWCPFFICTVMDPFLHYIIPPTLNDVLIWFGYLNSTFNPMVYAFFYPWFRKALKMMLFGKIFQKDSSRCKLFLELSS
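Test system: RD-HGA16 (CHO) cells co-expressing Gα16 and hTAAR1 | Doses: Single dose, 3 µM | Schedule: 17-24 h seeding, 75 min 37 °C dye, 30 min RT | Evaluation: % activation from peak over basal fluorescence ratio, DMSO-to-PEA scaled | Technique: Kinetic Fluo-8 calcium fluorescence | Benchmarks: Low control DMSO, high control PEA (EC100)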
TAAR1 antagonist: antagonists of human TAAR1 | CHO RD-HGA16 TAAR1, Fluo-8 calcium fluorescence, antagonist | Q96RJ0 | AID 624466 | 1.5% of 360,000 active | inhibition, % at 3 µM;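 active means inhibition above a per-plate cutoff, the mean inhibition of test compounds on that plate plus 3 SD, cut at about 49% in these data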;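 further: 0% = DMSO plus EC80 beta-PEA response and 100% = DMSO alone without agonist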
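Material: CHO RD-HGA16 cells bearing hTAAR1; compound dosing: one-point dosing, 3 µM nominal final; schedule: dye loading 75 min at 37 °C, then 30 min room temperature; measured by: calcium fluorescence with Fluo-8; control set: vehicle and agonist controls; replication: n of 1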
The depositor's hits bear a star.

Results for CCOC(=O)/C(C#N)=C\c1ccc(CC)s1 ?
CHO parental Ca: -6; GPR7 antag: 2; OX1R antag-1: -10; OX1R antag-2: 23; TAAR1 agonist: 8; TAAR1 antagonist: -1

Results for Cc1nc(N2CCC(C)CC2)c2c(C)c(C(=O)Nc3ccc(C(F)(F)F)cc3)sc2n1 ?
CHO parental Ca: -6; GPR7 antag: -8; OX1R antag-1: -20; OX1R antag-2: 10; TAAR1 agonist: 1; TAAR1 antagonist: 3

What do the screens show for `O=[N+]([O-])c1c(NCc2ccco2)ccc2nonc12`?
CHO parental Ca: -5; GPR7 antag: -10; OX1R antag-1: -10; OX1R antag-2: 68*; TAAR1 agonist: 0; TAAR1 antagonist: -18

Results for CC(=O)c1ccc(-c2ccccc2C2=CC(=O)CC(C)(C)C2=O)cc1 ?
TAAR1 agonist: -1; TAAR1 antagonist: -3

How did Cc1ccc(/C=N/Nc2nc(N3CCCCC3)nc(N3CCCCC3)n2)o1 do in these assays?
CHO parental Ca: -34; GPR7 antag: -9; OX1R antag-1: -28; OX1R antag-2: 30; TAAR1 agonist: 0; TAAR1 antagonist: 10

How did COc1ccc(S(=O)(=O)N(CC(=O)N/N=C/c2cccs2)c2ccc(C)cc2)cc1OC do in these assays?
CHO parental Ca: -10; GPR7 antag: -2; OX1R antag-1: -6; OX1R antag-2: 53; TAAR1 agonist: 11; TAAR1 antagonist: 40

What do the screens show for `CCN(CC)CC(=O)Nc1cccc2c1C(=O)c1ccccc1C2=O`?
CHO parental Ca: -17; GPR7 antag: -11; OX1R antag-1: -2; OX1R antag-2: 13; TAAR1 agonist: 7; TAAR1 antagonist: 1

What do the screens show for `NC(CO)c1csc(Nc2ccc(C(F)(F)F)cn2)n1` (stereo unspecified)?
TAAR1 agonist: 0; TAAR1 antagonist: 2

Results for CN(C)c1ccc(/C=C/c2ccc3ccccc3[n+]2C)cc1 ?
CHO parental Ca: 0; GPR7 antag: 0; OX1R antag-1: 14; OX1R antag-2: 163*; TAAR1 agonist: 1; TAAR1 antagonist: 1

Results for C/C(=N\NC(=O)c1nnn(-c2nonc2N)c1C)c1ccc(-c2ccccc2)cc1 ?
CHO parental Ca: -5; GPR7 antag: 20*; OX1R antag-1: -65; OX1R antag-2: 11; TAAR1 agonist: 7; TAAR1 antagonist: 0

How did C=CCNc1ncnc2c1ncn2[C@H]1CN(CCc2ccccc2)C[C@@H](CO)O1 do in these assays?
TAAR1 agonist: 38*; TAAR1 antagonist: -18

How did CCOc1ccc(S(=O)(=O)N2CCOCC2)cc1NC(=O)CN1C(=O)NC(CC)(c2ccccc2)C1=O (stereo unspecified) do in these assays?
CHO parental Ca: -16; GPR7 antag: -11; OX1R antag-1: -24; OX1R antag-2: 14; TAAR1 agonist: 3; TAAR1 antagonist: -5

How did Cc1nc2cc(-c3ccc(Cl)cc3)nn2c(C)c1CCC(=O)NC(C)c1ccc2c(c1)OCCO2 (stereo unspecified) do in these assays?
CHO parental Ca: -17; GPR7 antag: 4; OX1R antag-1: 7; OX1R antag-2: 49*; TAAR1 agonist: 0; TAAR1 antagonist: 20

How did c1ccc2nc3c(nc2c1)c1ccccc1n3CCN1CCOCC1 do in these assays?
CHO parental Ca: -17; GPR7 antag: -15; OX1R antag-1: -9; OX1R antag-2: 49*; TAAR1 agonist: 5; TAAR1 antagonist: 24

How did O=C(NCc1ccccn1)C1CCCN(S(=O)(=O)c2cccc3nsnc23)C1 (stereo unspecified) do in these assays?
CHO parental Ca: -4; GPR7 antag: 2; OX1R antag-1: -21; OX1R antag-2: 121*; TAAR1 agonist: 0; TAAR1 antagonist: 11

How did CSCCC(NS(=O)(=O)c1ccc(Cl)cc1)C(=O)OCc1cccc(Cl)c1 (stereo unspecified) do in these assays?
CHO parental Ca: 41*; GPR7 antag: -4; OX1R antag-1: -12; OX1R antag-2: 12; TAAR1 agonist: 1; TAAR1 antagonist: 18

What do the screens show for `COc1ccc(CN2CCN(C(=O)c3ccc(S(=O)(=O)N4CCCCCC4)cc3)CC2)cc1F`?
TAAR1 agonist: 12; TAAR1 antagonist: 58*

What do the screens show for `CC(=O)NCCNc1nc(NCc2cccs2)nc2ccsc12`?
TAAR1 agonist: 34; TAAR1 antagonist: 23

What do the screens show for `CN(C)c1ccc2c(c1)Sc1cc(N(C)C)ccc1N2C(=O)c1ccccc1`?
CHO parental Ca: 38*; GPR7 antag: 0; OX1R antag-1: -6; OX1R antag-2: 33; TAAR1 agonist: 2; TAAR1 antagonist: -6

Screening results as filed in PubChem BioAssay.
